One block for each compound: values may come before it. Activity calls are given as the source filed them. The rule behind the calls is not given here.
Legend:
[1] = Cytotoxicity in fibroblast cells assessed as morphological change at 4 to 20 uM; type: cell-based
HUVEC = test: Antiangiogenic activity in HUVEC co-cultured with fibroblasts assessed as inhibition of capillary-like tube formation at 20 uM after 11 days by microscopic staining method relative to control; type: functional; settings: Homo sapiens, 264 h
How it was run: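 Commercial co-culture kit of HUVEC and fibroblasts, given compound at final 4 or 20 μM and held at 37 °C, 5% CO₂ for 11 days. Tubes fixed with 70% ethanol and stained for CD31, then photographed under a microscope. Tube area quantified by image analysis and inhibition calculated against control taken as 100%.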

[2] = molecular target: Macrophage-stimulating protein receptor (Homo sapiens, UniProt Q04912); test: Inhibition of RON
HCT-116 = test: Antiproliferative activity against human HCT116 cells; type: cell-based
[3] = Antiproliferative activity against human KG1a cells assessed as cell growth inhibition; type: cell-based; settings: KG-1a
ASPC1 = test: Antiproliferative activity against human AsPC1 cells assessed as cell growth inhibition; type: cell-based
[4] = Half life in nude mouse at 30 mg/kg, po by LC-MS/MS analysis; type: ADME, organism-based; set-up: dose 30 mg/kg, route oral; settings: in vivo
How it was run: (§1)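 Female nude mice given single oral dose in DMSO/Cremophor EL/1% Tween 80 (1:1:8 v/v/v) by stomach sonde. Blood taken at 30 min, 1, 2, 4, 7 and 24 h (n = 2/time point). Plasma precipitated with CH3CN/MeOH plus internal standard, filtered, measured by LC-MS/MS (LLOQ 20 ng/mL). Parameters by non-compartmental analysis; CL given as CL/F.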

[5] = Tmax in nude mouse at 30 mg/kg, po by LC-MS/MS analysis; type: ADME, organism-based; set-up: dose 30 mg/kg, route oral; settings: in vivo; how it was run: as §1
HepG2 = test: Antiproliferative activity against human HepG2 cells assessed as cell growth inhibition; type: cell-based
[6] = molecular target: Vascular endothelial growth factor receptor 2 (Homo sapiens, UniProt P35968); test: Inhibition of VEGFR2
[7] = molecular target: Glycogen synthase kinase-3 beta (Homo sapiens, UniProt P49841); test: Inhibition of GSK3-beta
[8] = molecular target: Epithelial discoidin domain-containing receptor 1 (Homo sapiens, UniProt Q08345); test: Inhibition of DDR1
Epithelial discoidin domain-containing receptor 1, sequence (Q08345 whole entry, the tested form may be a part): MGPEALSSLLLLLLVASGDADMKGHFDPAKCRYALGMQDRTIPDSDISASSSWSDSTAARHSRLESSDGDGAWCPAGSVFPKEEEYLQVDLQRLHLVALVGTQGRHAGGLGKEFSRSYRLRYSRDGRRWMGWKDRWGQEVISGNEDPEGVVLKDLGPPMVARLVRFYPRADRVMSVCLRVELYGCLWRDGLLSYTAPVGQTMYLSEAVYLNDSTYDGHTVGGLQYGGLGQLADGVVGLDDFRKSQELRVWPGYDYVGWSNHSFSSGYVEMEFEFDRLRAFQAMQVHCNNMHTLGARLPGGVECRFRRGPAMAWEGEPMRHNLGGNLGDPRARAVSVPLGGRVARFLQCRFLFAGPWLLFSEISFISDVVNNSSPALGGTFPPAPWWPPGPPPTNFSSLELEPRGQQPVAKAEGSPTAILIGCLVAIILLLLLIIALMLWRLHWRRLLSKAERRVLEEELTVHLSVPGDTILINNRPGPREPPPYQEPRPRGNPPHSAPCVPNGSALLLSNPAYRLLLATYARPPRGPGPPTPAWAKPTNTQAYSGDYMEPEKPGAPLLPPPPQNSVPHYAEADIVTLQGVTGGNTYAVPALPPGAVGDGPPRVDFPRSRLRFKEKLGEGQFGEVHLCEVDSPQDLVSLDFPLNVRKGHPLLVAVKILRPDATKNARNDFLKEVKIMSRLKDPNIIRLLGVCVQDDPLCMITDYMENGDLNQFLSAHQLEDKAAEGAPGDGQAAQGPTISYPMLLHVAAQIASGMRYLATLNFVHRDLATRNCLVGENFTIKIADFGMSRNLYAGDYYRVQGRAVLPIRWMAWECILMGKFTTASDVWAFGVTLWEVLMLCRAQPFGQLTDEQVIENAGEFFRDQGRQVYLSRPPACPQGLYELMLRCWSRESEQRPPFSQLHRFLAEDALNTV

Calu-6 [9] = test: Antitumor activity against human Calu6 cells xenografted in po dosed BALB/c mouse assessed as tumor growth inhibition administered qd for 11 days; type: functional; settings: for ED50: Calu-6, po, 264 h
How it was run: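 Calu-6 cells in Hanks' balanced salt solution, 5.0 × 10⁶ per mouse, implanted s.c. in flank of female Balb/c nude mice. Once tumors reached 150 mm³, oral dosing once daily for 11 days. Tumor volume = 1/2 × long × short² diameter; growth inhibition from volume change in treated versus control group.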

A549 = test: Antiproliferative activity against human A549 cells assessed as cell growth inhibition; type: cell-based
[10] = molecular target: Tyrosine-protein kinase Fyn (Homo sapiens, UniProt P06241); test: Inhibition of Fyn
Tyrosine-protein kinase Fyn, sequence (P06241 whole entry): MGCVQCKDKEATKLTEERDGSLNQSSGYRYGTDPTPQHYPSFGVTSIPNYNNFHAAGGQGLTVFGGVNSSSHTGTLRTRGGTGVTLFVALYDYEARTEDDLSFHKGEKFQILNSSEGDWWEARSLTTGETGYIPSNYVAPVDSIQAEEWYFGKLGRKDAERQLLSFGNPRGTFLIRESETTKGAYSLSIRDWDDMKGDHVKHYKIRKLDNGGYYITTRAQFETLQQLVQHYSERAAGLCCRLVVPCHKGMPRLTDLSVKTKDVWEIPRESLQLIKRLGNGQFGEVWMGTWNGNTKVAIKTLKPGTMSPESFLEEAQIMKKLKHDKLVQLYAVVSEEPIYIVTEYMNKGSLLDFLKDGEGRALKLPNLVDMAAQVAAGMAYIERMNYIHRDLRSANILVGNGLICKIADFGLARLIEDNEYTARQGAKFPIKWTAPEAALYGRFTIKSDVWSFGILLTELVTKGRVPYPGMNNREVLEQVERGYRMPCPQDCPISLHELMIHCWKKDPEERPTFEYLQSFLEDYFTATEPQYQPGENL

NCI-H460 [11] = test: Antiproliferative activity against PTX-resistant human NCI-H460 cells assessed as cell growth inhibition; type: cell-based
[12] = molecular target: Hepatocyte growth factor receptor (Homo sapiens, UniProt P08581); test: Inhibition of MET
PANC-1 = test: Antiproliferative activity against human PANC1 cells assessed as cell growth inhibition; type: cell-based
HT-29 = test: Antiproliferative activity against human HT-29 cells assessed as cell growth inhibition; type: cell-based
MKN-28 = test: Antiproliferative activity against human MKN28 cells assessed as cell growth inhibition; type: cell-based
CEM/C2 = test: Antiproliferative activity against human CEM/C2 cells assessed as cell growth inhibition; type: cell-based
[13] = molecular target: Tyrosine-protein kinase Lyn (Homo sapiens, UniProt P07948); test: Inhibition of Lyn
Tyrosine-protein kinase Lyn, sequence (P07948 whole entry): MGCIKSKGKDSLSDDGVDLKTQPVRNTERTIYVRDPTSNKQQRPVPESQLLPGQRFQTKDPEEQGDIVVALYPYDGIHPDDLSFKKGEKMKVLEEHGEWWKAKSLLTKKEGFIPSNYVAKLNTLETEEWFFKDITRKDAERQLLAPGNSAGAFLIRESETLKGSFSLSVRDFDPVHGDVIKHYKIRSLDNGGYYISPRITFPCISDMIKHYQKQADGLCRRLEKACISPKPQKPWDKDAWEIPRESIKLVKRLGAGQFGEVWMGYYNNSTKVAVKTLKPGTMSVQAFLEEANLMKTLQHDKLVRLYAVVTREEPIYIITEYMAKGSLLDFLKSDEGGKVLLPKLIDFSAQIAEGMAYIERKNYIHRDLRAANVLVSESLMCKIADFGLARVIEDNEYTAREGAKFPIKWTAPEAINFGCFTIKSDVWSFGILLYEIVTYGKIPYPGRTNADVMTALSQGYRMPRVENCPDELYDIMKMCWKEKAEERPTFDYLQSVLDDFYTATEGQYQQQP

Calu-6 [14] = test: Antiangiogenic activity in human Calu6 cells xenografted in BALB/c mouse assessed as microvessel density reduction at 1 to 10 mg/kg, po qd for 11 days measured 24 hrs after last postdose by immunohistochemical staining method; type: functional, organism-based
How it was run: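 Female Balb/c nude mice given Calu-6 cells s.c. in the flank, 5.0×10⁶ cells per mouse. Dosing was oral, once daily for 11 days, starting once tumors reached 150 mm³. Tumors taken 24 h after the last dose and frozen-sectioned from the mid-portion. Vessels stained with anti-mouse CD31 and counted by image analysis. Density decrease expressed against control.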

[15] = molecular target: Tyrosine-protein kinase receptor UFO (Homo sapiens, UniProt P30530); test: Inhibition of AXL
[16] = molecular target: Tyrosine-protein kinase Yes (Homo sapiens, UniProt P07947); test: Inhibition of YES
Tyrosine-protein kinase Yes, sequence (P07947 whole entry): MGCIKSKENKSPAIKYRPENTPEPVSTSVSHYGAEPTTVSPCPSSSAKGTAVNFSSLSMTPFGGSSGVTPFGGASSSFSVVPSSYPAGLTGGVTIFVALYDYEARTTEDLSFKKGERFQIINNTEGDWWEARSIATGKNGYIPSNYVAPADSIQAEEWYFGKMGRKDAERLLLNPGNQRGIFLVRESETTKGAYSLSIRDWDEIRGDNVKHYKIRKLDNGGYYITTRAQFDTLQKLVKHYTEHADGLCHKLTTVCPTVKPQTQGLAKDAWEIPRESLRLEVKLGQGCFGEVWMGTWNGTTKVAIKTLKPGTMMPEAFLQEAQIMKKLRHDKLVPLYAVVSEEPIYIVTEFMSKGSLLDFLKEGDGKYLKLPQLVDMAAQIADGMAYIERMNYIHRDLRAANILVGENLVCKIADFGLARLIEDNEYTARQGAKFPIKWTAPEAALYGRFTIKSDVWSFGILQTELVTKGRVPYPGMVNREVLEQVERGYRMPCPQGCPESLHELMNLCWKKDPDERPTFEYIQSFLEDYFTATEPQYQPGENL

Mus musculus = test: Toxicity in human Calu6 cells xenografted BALB/c mouse assessed as body weight change at 1 to 10 mg/kg, po qd for 11 days; type: organism-based, Calu-6; set-up: dose 1-10 mg/kg, route oral; settings: in vivo, 264 h
How it was run: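 Calu-6 xenografts (5.0 × 10⁶ cells s.c., female Balb/c nude mice). Once tumors reached 150 mm³, oral dosing once daily for 11 days at 1, 3 and 10 mg/kg. Body weight change recorded as percent over the treatment period.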

NCI-H460 [17] = test: Antiproliferative activity against human NCI-H460 cells assessed as cell growth inhibition; type: cell-based
[18] = Antiproliferative activity against human JOK1 cells assessed as cell growth inhibition; type: cell-based
[19] = molecular target: Leukocyte tyrosine kinase receptor (Homo sapiens, UniProt P29376); test: Inhibition of LTK
[20] = Antiproliferative activity against human MDA-MB-435S cells assessed as cell growth inhibition; type: cell-based
Ephrin type-A receptor 2 = Ephrin type-A receptor 2 (Homo sapiens, UniProt P29317); test: Inhibition of EPHA2
WiDr = test: Antiproliferative activity against human WiDr cells assessed as cell growth inhibition; type: cell-based
MCF7 = test: Antiproliferative activity against human MCF7 cells assessed as cell growth inhibition; type: cell-based
DU-145 = test: Antiproliferative activity against human DU145 cells assessed as cell growth inhibition; type: cell-based
COLO 205 = test: Antiproliferative activity against human COLO205 cells assessed as cell growth inhibition; type: cell-based
[21] = molecular target: Insulin-like growth factor 1 receptor (Homo sapiens, UniProt P08069); test: Inhibition of IGF1R
Insulin-like growth factor 1 receptor, sequence (P08069 31-736 limits assumed): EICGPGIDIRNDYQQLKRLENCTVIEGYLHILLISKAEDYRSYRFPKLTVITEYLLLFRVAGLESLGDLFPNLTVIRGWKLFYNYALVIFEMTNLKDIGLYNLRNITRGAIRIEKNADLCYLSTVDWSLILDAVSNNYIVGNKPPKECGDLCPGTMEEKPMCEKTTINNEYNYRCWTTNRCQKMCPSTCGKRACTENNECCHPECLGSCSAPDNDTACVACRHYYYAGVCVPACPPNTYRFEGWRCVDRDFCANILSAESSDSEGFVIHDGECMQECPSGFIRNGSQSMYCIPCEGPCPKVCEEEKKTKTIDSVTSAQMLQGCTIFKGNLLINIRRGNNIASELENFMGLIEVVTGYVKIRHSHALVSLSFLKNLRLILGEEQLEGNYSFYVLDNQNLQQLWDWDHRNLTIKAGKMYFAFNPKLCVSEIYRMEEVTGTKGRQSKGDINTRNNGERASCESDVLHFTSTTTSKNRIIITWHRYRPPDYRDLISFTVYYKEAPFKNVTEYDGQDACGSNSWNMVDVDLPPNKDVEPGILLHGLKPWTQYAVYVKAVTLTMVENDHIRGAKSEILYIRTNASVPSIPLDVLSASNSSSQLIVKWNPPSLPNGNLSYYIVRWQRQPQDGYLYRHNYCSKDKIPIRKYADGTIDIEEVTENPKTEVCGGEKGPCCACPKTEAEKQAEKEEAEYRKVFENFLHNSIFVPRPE
Insulin-like growth factor 1 receptor, sequence (P08069 741-1367 limits assumed): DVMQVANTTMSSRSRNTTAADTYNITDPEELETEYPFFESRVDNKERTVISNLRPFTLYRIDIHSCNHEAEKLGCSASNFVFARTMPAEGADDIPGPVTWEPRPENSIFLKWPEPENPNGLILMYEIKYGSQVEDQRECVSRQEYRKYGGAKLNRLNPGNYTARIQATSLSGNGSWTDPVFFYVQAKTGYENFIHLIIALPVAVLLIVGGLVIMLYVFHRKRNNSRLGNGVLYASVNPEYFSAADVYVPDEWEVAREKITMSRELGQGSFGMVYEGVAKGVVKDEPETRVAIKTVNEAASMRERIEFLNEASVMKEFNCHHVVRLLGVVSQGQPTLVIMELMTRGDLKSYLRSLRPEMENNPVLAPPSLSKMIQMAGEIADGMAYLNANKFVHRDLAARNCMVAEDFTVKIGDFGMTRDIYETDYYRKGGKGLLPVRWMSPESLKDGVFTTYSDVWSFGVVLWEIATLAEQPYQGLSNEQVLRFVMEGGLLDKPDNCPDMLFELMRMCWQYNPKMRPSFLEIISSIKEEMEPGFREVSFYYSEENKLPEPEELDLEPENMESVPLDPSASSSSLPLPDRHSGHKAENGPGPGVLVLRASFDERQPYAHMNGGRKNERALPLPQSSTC

[22] = molecular target: Fibroblast growth factor receptor 2 (Homo sapiens, UniProt P21802); test: Inhibition of FGFR2
Fibroblast growth factor receptor 2, sequence (P21802 whole entry): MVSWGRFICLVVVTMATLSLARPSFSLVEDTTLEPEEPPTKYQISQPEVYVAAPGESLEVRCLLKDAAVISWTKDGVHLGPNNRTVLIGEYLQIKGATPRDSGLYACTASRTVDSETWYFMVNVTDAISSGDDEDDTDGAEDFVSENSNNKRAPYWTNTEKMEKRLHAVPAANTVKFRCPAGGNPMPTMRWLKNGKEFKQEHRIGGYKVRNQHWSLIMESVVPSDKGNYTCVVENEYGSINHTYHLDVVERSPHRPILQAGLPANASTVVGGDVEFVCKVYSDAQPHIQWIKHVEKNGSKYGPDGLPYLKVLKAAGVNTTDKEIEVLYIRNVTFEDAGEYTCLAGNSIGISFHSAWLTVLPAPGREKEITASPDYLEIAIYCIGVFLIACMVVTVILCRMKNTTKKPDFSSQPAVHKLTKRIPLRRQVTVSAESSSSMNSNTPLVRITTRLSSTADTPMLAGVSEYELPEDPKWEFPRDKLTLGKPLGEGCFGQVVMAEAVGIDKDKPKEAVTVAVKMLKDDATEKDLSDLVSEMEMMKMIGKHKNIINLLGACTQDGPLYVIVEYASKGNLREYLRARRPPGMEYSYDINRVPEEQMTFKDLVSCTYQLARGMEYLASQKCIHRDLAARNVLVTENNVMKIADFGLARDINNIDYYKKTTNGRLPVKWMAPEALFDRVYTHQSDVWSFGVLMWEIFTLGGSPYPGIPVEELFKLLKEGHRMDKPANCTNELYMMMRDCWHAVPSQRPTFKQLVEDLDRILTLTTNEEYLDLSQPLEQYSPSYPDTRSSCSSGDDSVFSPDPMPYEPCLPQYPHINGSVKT

K562 = test: Antiproliferative activity against human K562 cells assessed as cell growth inhibition; type: cell-based
PC-3 = test: Antiproliferative activity against human PC3 cells assessed as cell growth inhibition; type: cell-based
[23] = molecular target: Proto-oncogene tyrosine-protein kinase Src (Homo sapiens, UniProt P12931); test: Inhibition of Src
[24] = Clearance in mouse liver microsome at 5 uM after 60 mins by LC-MS/MS analysis; type: ADME; settings: liver microsomes, read-out: CLH
How it was run: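 Test compound at 5 µM incubated with mouse liver microsomes, 1.0 mg protein/mL, in 50 mM potassium phosphate pH 7.4 at 37 °C. Started by adding NADPH generating system (glucose 6-phosphate 3.2 mM, β-NADP 2.6 mM, MgCl2 6.5 mM). Substrate depletion measured against internal standard. Intrinsic clearance is the first-order decay constant normalized to protein.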

QG-56 = test: Antiproliferative activity against human QG56 cells assessed as cell growth inhibition; type: cell-based

IC50 [2]: > 50 µM
IC50 (HCT-116): 13 µM
IC50 (ASPC1): 55 µM
half-life [4]: 7.8 h
Tmax [5]: 1 h
IC50 (HepG2): 16 µM
IC50 [6]: > 50 µM
IC50 [7]: > 50 µM
IC50 [8]: > 50 µM
IC50 (A549): 13 µM
IC50 [10]: > 50 µM
IC50 (NCI-H460 [11]): 19 µM
IC50 [12]: > 50 µM
IC50 (PANC-1): 39 µM
IC50 (HT-29): 10 µM
IC50 (MKN-28): 15 µM
IC50 [13]: > 50 µM
IC50 [15]: > 50 µM
IC50 [16]: > 50 µM
IC50 (NCI-H460 [17]): 15 µM
IC50 [19]: > 50 µM
IC50 (Ephrin type-A receptor 2): > 50 µM
IC50 (MCF7): 65 µM
IC50 (DU-145): 5.3 µM
IC50 (COLO 205): 18 µM
IC50 [21]: > 50 µM
IC50 [22]: > 50 µM
IC50 (K562): 29 µM
IC50 (PC-3): 24 µM
IC50 [23]: > 50 µM
microsomal CLint at 5 µM [24]: 7 µL/min/mg
Compound: COc1ccc(C(=O)NC[C@@H](O)CO)cc1/C=C/c1ccc(Cl)cc1
Activity [1]: Non-toxic
inhibition at 20 µM (HUVEC): 86%
IC50 [3]: 17 µM
TGI (Calu-6 [9]): Dose-dependent effect
ED50 (Calu-6 [9]): 3.2 mg/kg
IC50 (CEM/C2): 30 µM
Activity (Calu-6 [14]): Active
Activity (Mus musculus): Non-toxic
IC50 [18]: 31 µM
IC50 [20]: 74 µM
IC50 (WiDr): 7 µM
IC50 (QG-56): 23 µM

IC50 [2]: > 50 µM
IC50 (HCT-116): 21 µM
IC50 (ASPC1): 63 µM
half-life [4]: 8.5 h
Tmax [5]: 1 h
IC50 (HepG2): 28 µM
IC50 [6]: > 50 µM
IC50 [7]: > 50 µM
IC50 [8]: > 50 µM
IC50 (A549): 18 µM
IC50 [10]: > 50 µM
IC50 (NCI-H460 [11]): 30 µM
IC50 [12]: > 50 µM
IC50 (PANC-1): 49 µM
IC50 (HT-29): 16 µM
IC50 (MKN-28): 23 µM
IC50 [13]: > 50 µM
IC50 [15]: > 50 µM
IC50 [16]: > 50 µM
IC50 (NCI-H460 [17]): 24 µM
IC50 [19]: > 50 µM
IC50 (Ephrin type-A receptor 2): > 50 µM
IC50 (MCF7): 63 µM
IC50 (DU-145): 23 µM
IC50 (COLO 205): 18 µM
IC50 [21]: > 50 µM
IC50 [22]: > 50 µM
IC50 (K562): 36 µM
IC50 (PC-3): 17 µM
IC50 [23]: > 50 µM
microsomal CLint at 5 µM [24]: 12 µL/min/mg
Compound: COc1ccc(C(=O)NC[C@H](O)CO)cc1/C=C/c1ccc(Cl)cc1
Activity [1]: Non-toxic
inhibition at 20 µM (HUVEC): 93%
IC50 [3]: 20 µM
TGI (Calu-6 [9]): Dose-dependent effect
ED50 (Calu-6 [9]): 2.3 mg/kg
IC50 (CEM/C2): 30 µM
Activity (Calu-6 [14]): Active
Activity (Mus musculus): Non-toxic
IC50 [18]: 38 µM
IC50 [20]: 69 µM
IC50 (WiDr): 15 µM
IC50 (QG-56): 21 µM

From ChEMBL document CHEMBL1949587 (Bioorg Med Chem, 2012)
